Most compounds without a hit are left out; they make up all but 3.5% or so of the library.
MrgX1 agonist – human MrgX1 receptor agonism, primary screen | B-score at 10 µM | MrgX1-HEK293 cells, Fluo-4 calcium fluorescence, agonist mode; hits give high values | AID 588627 | 310,000 tested, 0.44% active;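 active = calcium response B-score plate-corrected fluorescence ratio at least 3 library SD, with starting fluorescence B-score inside 5 SD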
Target sequence (Q96LB2 whole entry, looked up): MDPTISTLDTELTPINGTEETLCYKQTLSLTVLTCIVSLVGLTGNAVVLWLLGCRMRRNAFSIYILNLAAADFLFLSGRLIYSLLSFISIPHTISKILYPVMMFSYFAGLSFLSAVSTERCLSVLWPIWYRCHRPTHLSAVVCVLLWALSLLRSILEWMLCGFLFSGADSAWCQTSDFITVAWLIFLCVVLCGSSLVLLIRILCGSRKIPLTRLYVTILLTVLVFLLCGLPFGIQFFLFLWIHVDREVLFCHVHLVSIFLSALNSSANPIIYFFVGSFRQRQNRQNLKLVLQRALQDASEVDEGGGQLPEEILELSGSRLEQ
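Material: HEK293 cells stably expressing human MrgX1 receptor | Quantity: 15,000 cells per well | Times: Cells plated overnight, dye loaded 0.5 h 37 °C, 0.5 h room temperature | Measured by: Kinetic Fluo-4 NW fluorescence of intracellular calcium | Control set: Positive and negative controls per plate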
MrgX1 allo act – human MrgX1 positive allosteric modulation, primary screen; 310,000 tested, 0.63% active; B-score at 10 µM; MrgX1-HEK293, Fluo-4 calcium flux, FDSS; hits give high values; Q96LB2;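 active = plate-corrected calcium response at least 3 library SD above typical, normal starting fluorescence, not activating the receptor alone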;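 note: compound read alongside a low EC10 to EC30 dose of BAM8-22 agonist; peak minus trough fluorescence over baseline measured at the second addition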
RGS4 act – RGS4 potentiation or activation. HEK293 M3R/inducible RGS4, carbachol calcium flux Fluo4; hits give low values. B-score at 10 µM. 310,000 tested, 0.92% active. AID 463111;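 active = B-score of the integrated calcium signal more than 4 SD below the library mean, with starting fluorescence not abnormally high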;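 note: negative B-score means reduced calcium response which marks RGS4 activation or potentiation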
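Material: M3R-expressing HEK293 line, RGS4 induced by doxycycline | Schedule: Overnight RGS4 induction, 30 min dye load 37 °C, 20 min compound RT | Measured by: Fluo4 fluorescence kinetic imaging of calcium | Read-out: Integrated calcium ratio converted to B score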
MrgX1 antag – human MrgX1 receptor antagonism, primary screen; Q96LB2; MRGX1-HEK293 calcium flux, Fluo-4, BAM8-22 antagonism; hits give low values; B-score at 10 µM; 310,000 tested, 1.3% active; AID 588676;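 active = calcium-response B-score plate-corrected more than 3 library SD below zero, starting fluorescence within 5 deviations, no agonist response on first addition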;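 note: peak minus trough fluorescence over baseline after final BAM8-22 challenge near maximal dose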
RGS4 inh – human RGS4 inhibition; P49798; HEK293 M3R/RGS4 inducible, Fluo-4 calcium flux; hits give high values; triggered by carbachol at its EC20; B-score at 10 µM; 310,000 tested, 0.45% active;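 active = B-score, a plate-corrected calcium signal, over three deviations above library mean, with baseline fluorescence within five deviations of library mean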;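 note: RGS4 expression induced by doxycycline in cells with stable M3 receptor; B-score is computed from the integrated fluorescence ratio over baseline after carbachol; higher B-score means a larger calcium signal and so more RGS4 inhibition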
Target sequence (P49798 whole entry, looked up): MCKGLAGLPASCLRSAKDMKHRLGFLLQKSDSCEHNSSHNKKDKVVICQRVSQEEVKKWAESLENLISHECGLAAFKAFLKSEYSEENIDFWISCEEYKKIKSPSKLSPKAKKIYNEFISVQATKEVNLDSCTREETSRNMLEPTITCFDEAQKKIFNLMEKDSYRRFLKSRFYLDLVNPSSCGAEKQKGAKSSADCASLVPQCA
RGS4 act valid – confirmation of RGS4 activators | 1,100 tested, 89% active | shares compounds with RGS4 act | HEK293 M3R/RGS4 inducible, carbachol calcium flux Fluo4 | AID 602282 | inhibition, % at 10 µM;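 active = inhibition above 3 SD of the buffer control wells, cut at about 41% in these data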;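 note: signal is the integrated peak-minus-minimum Fluo4 fluorescence over baseline ratio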
M3R Ca counter – RGS4 activator counter-screen hit in non-induced cells; shares compounds with RGS4 act; 1,100 tested, 82% active; AID 602283; HEK293 M3R non-induced RGS4, Fluo4 calcium flux; after carbachol challenge at its EC90; inhibition, % at 10 µM;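 active = inhibition exceeding 3 SD of buffer-only control wells, cut at about 26% in these data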;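 note: percent drop in integrated peak-minus-baseline over baseline Fluo4 ratio after carbachol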
A number is an active result; - = inactive; . = not tested or not shown.

SMILES | MrgX1 agonist | MrgX1 allo act | RGS4 act | MrgX1 antag | RGS4 inh | RGS4 act valid | M3R Ca counter
CCOC(=O)c1ccc2nc(CCC(=O)N[C@H](C(=O)OC)C(C)C)c(=O)n(CC)c2c1 | - | - | - | - | - | . | .
Cc1nn(Cc2ccc(C(=O)Nc3ccc(C(=O)OC(C)C)cc3)o2)c(C)c1Cl | - | - | -9.61 | - | - | 91.5 | 79.3
COc1cc(CN2CCN(C(c3ccccc3)c3ccccc3)CC2)cc(OC)c1OC | - | - | -8.9 | - | - | 86 | 30
CCn1c(CCCOc2ccc(Cl)cc2Cl)n[nH]c1=S | - | - | - | - | - | . | .
COc1ccc(NC(=O)CN(C)C(=O)c2cc(-c3ccc(OC)cc3)nc3ccccc23)cc1 | - | - | -8.05 | - | - | 54.0 | 83.8
CC1CCCN(S(=O)(=O)c2ccc3c(c2)c(=O)nc2ccccn23)C1 (stereo unspecified) | - | - | - | - | - | . | .
CC(Cc1cccs1)NC(=O)Nc1cccc(Cl)c1 (stereo unspecified) | - | - | - | - | - | . | .
C=CCn1c(C)cc(C(=O)CSc2nnc(Cc3ccccc3)o2)c1C | - | - | - | - | - | . | .
CCOc1ccc(S(=O)(=O)N(CC(=O)NC2CCCCC2C)Cc2ccco2)cc1 (stereo unspecified) | - | - | -8.2 | - | - | - | -
Cc1nc2ccccn2c1-c1csc(Nc2cccc(O)c2)n1 | . | . | -8.4 | . | - | 57 | -
COc1ccccc1C(=O)NCC(c1cccs1)N1CCc2ccccc21 (stereo unspecified) | - | - | -7.8 | - | - | 62 | 36
COc1cc(C)ccc1NC(=O)Cc1csc(NC(=O)Nc2ccccc2OC)n1 | - | - | -10 | - | - | 94 | 91
COc1ccc2c(C)cc(SCC(=O)N3CCOCC3)nc2c1 | - | - | - | - | - | . | .
CNCC/C=C1/c2ccccc2CSc2ccccc21 | - | - | -8.63 | - | - | 92.5 | 86.3
CCN(CC)CC#CCC(O)(c1ccccc1)C1CCCCC1 (stereo unspecified) | - | - | -10 | - | - | 91 | 90
O=C(Oc1ccc2ccc(OC(=O)N3CCCCCC3)cc2c1)N1CCCCCC1 | - | - | - | - | - | . | .
Cc1cc(C)n2nc(C(=O)Nc3nccs3)nc2n1 | - | - | - | - | - | . | .
CN(C)S(=O)(=O)c1cccc(C(=O)Nc2ccc(S(=O)(=O)N3CCCC3)cc2)c1 | - | - | -7.9 | - | - | 70 | 84
CN(C)c1ccc(NC(=O)CC(NCc2ccccn2)C(=O)O)cc1 (stereo unspecified) | - | - | - | - | - | . | .
CN(C)C(C)(C)/C=C/C(O)(c1ccccc1)c1ccccc1 | - | - | -8.7 | - | - | 88 | 64
COc1ccccc1C(=O)Nc1nc(-c2ccc3c(c2)OCCO3)cs1 | - | - | -8.77 | - | - | 88.5 | 62.3
CC1CCN(C(=O)c2ccc3c(Cl)c4c(nc3c2)CCCC4)CC1 | - | - | - | - | - | . | .
CC1Cc2cc(S(=O)(=O)N3CCC(C(=O)NCc4ccco4)CC3)ccc2N1C(=O)C1CCC1 (stereo unspecified) | - | - | - | - | - | . | .
C=CC#CC1(O)CC(C)N(C)CC1C (stereo unspecified) | - | - | - | - | - | . | .
Cc1c(OCC(=O)N(C)c2ccccc2)ccc2c3c(c(=O)oc12)CCC3 | - | - | - | - | - | . | .
Cc1ccc(C)c(-c2cc(C(=O)Nc3nccs3)c3ccccc3n2)c1 | - | - | -7.7 | - | - | 68 | -
CCOc1ccc(NC(C(=O)Nc2cccc(C(C)=O)c2)c2ccccc2)cc1 (stereo unspecified) | - | - | - | - | - | . | .
COc1ccc(OC)c(S(=O)(=O)Oc2ccc(N)c3ccccc23)c1 | - | - | - | - | - | . | .
CN1CCN(CCNC(=O)c2ccc3nc(-c4ccc(F)cc4)c(-c4ccc(F)cc4)nc3c2)CC1 | - | - | -9.73 | - | - | 90.5 | 84.3
CC1CCCCN1C(=O)c1cc2nc(-c3ccccc3)cc(-c3ccccc3)n2n1 (stereo unspecified) | - | - | -7.9 | - | - | 74 | -

Compound activity from PubChem.
